Source: PubChem (several laboratories)
Hits are enriched below; roughly 1.1% of the tested compounds scored in any of these assays.
Furin inh: human furin inhibitors, primary screen, biochemical, fluorescence intensity. P09958. purified furin, fluorogenic substrate cleavage. inhibition, % at 20 µM or 30 µM. 220,000 tested, 0.061% active. AID 463115, 2010; in the data active = inhibition above about 25%
Target sequence (P09958 108-714 limits assumed): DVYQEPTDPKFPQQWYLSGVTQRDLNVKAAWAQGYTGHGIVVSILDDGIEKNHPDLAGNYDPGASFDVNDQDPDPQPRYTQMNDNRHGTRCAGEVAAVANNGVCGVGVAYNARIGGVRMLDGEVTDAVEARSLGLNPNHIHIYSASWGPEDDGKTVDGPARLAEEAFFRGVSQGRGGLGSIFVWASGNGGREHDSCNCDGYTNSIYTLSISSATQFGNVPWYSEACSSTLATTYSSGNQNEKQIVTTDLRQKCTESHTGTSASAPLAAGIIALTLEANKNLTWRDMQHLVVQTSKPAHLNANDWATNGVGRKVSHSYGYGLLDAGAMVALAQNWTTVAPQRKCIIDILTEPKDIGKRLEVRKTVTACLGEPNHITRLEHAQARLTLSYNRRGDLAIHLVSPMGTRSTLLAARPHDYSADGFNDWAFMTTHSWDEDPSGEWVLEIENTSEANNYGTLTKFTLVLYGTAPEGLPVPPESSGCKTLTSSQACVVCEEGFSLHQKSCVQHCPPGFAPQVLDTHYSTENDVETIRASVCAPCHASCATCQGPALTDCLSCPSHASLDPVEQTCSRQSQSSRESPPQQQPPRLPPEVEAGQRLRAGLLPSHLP
Thrombin inh: human alpha-thrombin inhibitors, primary screen, counter-screen for coagulation protease inhibitor project, biochemical, 1536-well, fluorogenic AMC substrate. Prothrombin (Homo sapiens), P00734. Boc-VPR-AMC fluorogenic substrate cleavage. inhibition, % at 5 µM. 220,000 tested, 0.26% active. AID 1046, 2008;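 active = inhibition at or above 40%; inactive = inhibition below 40%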;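 also: 0% = enzyme with no compound and 100% = wells without enzyme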
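Assay system: human alpha-thrombin enzyme. Reagent: Boc-VPR-AMC substrate, 15 µM final. Compound dosing: one concentration per compound, 5 µM, with 0.2% DMSO. Incubation: room-temperature reaction. Technique: AMC fluorescence, 355/460 nm. Measure: % inhibition relative to enzyme controls and enzyme-free blanks.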
FXIIa inh: human FXIIa protease inhibitors, primary screen, biochemical, 1536-well; AID 800, 2007; 220,000 tested, 0.3% active; purified FXIIa, Boc-QGR-AMC fluorogenic substrate, 2 h; inhibition, % at 5 µM; in the data active = inhibition above about 40%;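 also: 0% = enzyme with no compound and 100% = blank without enzyme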
FXIa inh: human FXIa protease inhibitors, primary screen, biochemical, 1536-well; Coagulation factor XI (Homo sapiens), P03951; purified FXIa, Boc-Glu-Ala-Arg-AMC fluorogenic substrate; inhibition, % at 5 µM; 220,000 tested, 0.14% active; AID 798, 2007;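 active = inhibition of at least 40%; inactive = inhibition below 40%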;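 also: fluorescence of freed AMC excited at 355 nm; 0% = enzyme without compound and 100% = no enzyme blank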
KLK5 inh: human KLK5 protease inhibitors, primary screen, biochemical, 1536-well. Kallikrein-5 (Homo sapiens), Q9Y337. recombinant hK5, fluorogenic AMC substrate cleavage. inhibition, % at 5 µM. 210,000 tested, 0.59% active. AID 873, 2007;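 active = inhibition of 40% or more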;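 also: 0% = enzyme controls without compound and 100% = no-enzyme blanks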
* marks the source's active call; other numbers are inactive results; x = no result shown.

SMILES	Furin inh	Thrombin inh	FXIIa inh	FXIa inh	KLK5 inh
CCOC(=O)c1sc(N)c(C#N)c1CSc1nc2ccc(C)cc2[nH]1	-2.3	4.5	11.4	0.5	40.0*
Cc1c(-c2ccc(Br)cc2)[n+](=O)c2c(n1[O-])CCCC2	-12.7	4.4	-5.3	-3.0	-18.1
Cc1ccc(Nc2nc(-c3sc(NC(=O)c4ccco4)nc3C)cs2)cc1	-3.6	10.8	16.4	14.1	53.5*
COc1cc(Br)cc2cc(C(=O)NCC3CCCO3)c(=O)oc12 (stereo not given)	1.5	-7.8	1.8	-16.0	-7.9
CCOc1ccc(N2C(=O)CS/C2=N/NC(=O)COc2ccc3ccccc3c2)cc1	-3.5	-2.6	-1.2	-2.0	-2.4
Cc1sc2ncnc(NCC3COc4ccccc4O3)c2c1C (stereo not given)	-12.0	-9.4	9.4	1.4	-4.8
COc1cccc(-c2nn(-c3ccccc3)cc2CN(C)Cc2ccno2)c1	-24.7	2.1	4.1	2.0	19.9
CC(=O)Nc1cccc(C(=O)OCc2ccccc2)c1	-17.0	11.2	15.6	28.9	82.0*
O=C(O)CCCC(=O)N1CCN(C(c2ccccc2)c2ccccc2)CC1	-15.4	16.0	5.8	6.9	51.8*
O=C(CNC(=O)c1ccc(Cl)cc1)NCCCn1ccnc1	-26.8	-1.8	14.1	-1.5	-10.2
CCc1c(C)nc2ncnn2c1N1CCC(C(=O)Nc2ccccc2)CC1	-27.2	-5.9	53.2*	18.1	-1.6
O=C1CN(Cc2ccccc2)C(=NCc2ccco2)S1	-7.1	12.7	44.0*	5.7	32.9
Cc1ccc2c(c1)C(=O)N(CCCCO)C2=O	-18.6	-1.9	3.6	11.2	-2.2
CC12C=CC3(O1)C(C(=O)N(c1cccnc1)C3C(=O)NC1CCCCC1)C2C(=O)Nc1ccccc1 (stereo not given)	-21.3	11.2	24.4	1.5	72.4*
COc1ccc(-c2cc(C(F)F)n3ncc(C(=O)N4CCc5ccccc54)c3n2)cc1	-35.4	19.9	11.0	1.2	1.6
O=C(OC(C(=O)NCc1ccco1)c1ccc(Cl)cc1)c1cccs1 (stereo not given)	-20.0	0.5	9.6	1.3	4.1
Cc1ccc2c(CC(=O)N3CCN(c4ccccc4)CC3)coc2c1	-14.2	-1.8	0.3	-2.7	-9.8
COc1ccc(C(=O)Nc2ccccc2C(=O)NCc2ccco2)cc1OC	-7.4	22.1	7.4	3.8	42.3*
O=C(COC(=O)c1cc(=O)c2ccccc2o1)NC1CCCCC1	-7.0	12.1	27.2	41.9*	18.7
COC(=O)c1ccc(NC(=O)CNc2ccccc2)cc1	-15.7	-1.3	10.4	2.8	x
CSc1cccc(NC(=O)CN(C)S(=O)(=O)c2ccc(C)cc2)c1	-7.3	13.8	22.8	10.8	17.4
CC(C)Sc1nnc(NC(=O)c2ccco2)s1	-18.8	-21.7	8.7	-4.4	-0.1
Cc1oc(C)c(C(=O)O)c1C(=O)O	-19.1	-4.2	2.1	-7.0	-9.3
CCOC(=O)N1CCN(C(=O)c2ccccc2N(C)S(C)(=O)=O)CC1	-17.9	54.7*	-4.2	-4.7	-13.9
Cc1[nH]c2ccccc2c1C(=O)COC(=O)Cn1c(C)nc2ccccc21	-14.8	20.0	31.8	39.4	51.7*
SMILES	Furin inh	Thrombin inh	FXIIa inh	FXIa inh	KLK5 inh
CCN(C(=O)CSc1ncnc2sc(C)c(C)c12)C1CCS(=O)(=O)C1 (stereo not given)	-24.6	-7.7	-1.5	-6.3	1.6
COc1ccccc1S(=O)(=O)Cc1ccc(C(=O)N2CCN(c3ccccn3)CC2)o1	-15.0	1.3	27.0	28.0	-8.3
COc1ccc(C)cc1NC(=O)CSc1nnc(COc2ccc(Cl)cc2)n1Cc1ccco1	2.1	-7.0	52.0*	14.6	-3.2
CCOC(=O)C(=O)Nc1ccc(S(=O)(=O)Nc2ncccn2)cc1	-12.0	20.9	3.1	3.6	16.6
O=C(NCc1ccccc1)c1cccnc1N1CCOCC1	-9.7	10.2	-7.8	2.4	72.1*
CCOC(=O)C1CCCN(C(=O)c2cc(-c3ccc(C)cc3)on2)C1 (stereo not given)	-30.3	1.5	-4.8	-4.7	-13.7
Cc1cccc(OCCn2c(-c3ccco3)nc3ccccc32)c1	-18.0	17.7	21.9	-6.4	48.3*
CCOC(=O)CSc1nc(C)cc(C)c1C(N)=O	-11.2	5.4	7.6	-3.7	-26.2
O=C(NCc1ccco1)c1c[nH]c2ccc(S(=O)(=O)N3CCOCC3)cc2c1=O	-8.0	74.3*	12.2	-9.5	-26.6
COCCNC(=O)CSc1nc2ccc(N3CCOCC3)cc2c(=O)n1Cc1ccc(OC)cc1	6.8	2.7	-7.0	-6.0	103.1*
COc1ccc(CCNC(=O)C2CCC(CNS(=O)(=O)c3ccc(F)cc3)CC2)cc1OC (stereo not given)	-22.0	-7.7	-0.5	-5.0	-4.7
O=C(O)/C=C/C(=O)N1CCN(C(c2ccccc2)c2ccccc2)CC1	-13.5	5.6	3.0	4.0	-11.1
O=C(CCCN1C(=O)CCC1=O)Nc1ccc(Br)cc1F	-11.0	10.2	16.0	-0.8	61.5*
CC1(C)Oc2ccc(C(=O)NC3CCCC3)cc2N(CC(=O)NC2CCCC2)C1=O	-11.6	1.1	63.7*	20.0	10.2
COc1ccccc1OCC(=O)NCCSCc1cccc(Cl)c1	-16.5	-2.4	9.5	2.1	-3.4
CSCCC(N=C(NS(=O)(=O)c1ccc(C)cc1)c1ccccc1)C(=O)O (stereo not given)	-20.9	-16.2	0.7	-3.9	-4.2
CCCN(CCC)CCNS(=O)(=O)c1ccc2c(c1)oc(=O)n2C	15.8	-1.5	11.4	1.2	1.6
Cc1cc(C)cc(OCC(=O)OCCN2C(=O)c3ccccc3C2=O)c1	-23.1	-2.5	6.2	-15.9	-33.0
CCOc1ncccc1C(=O)OCC(=O)N(CC(C)C)C1CCS(=O)(=O)C1 (stereo not given)	-18.4	0.8	0.3	-2.6	-6.2
C=CCn1cc(C(=O)NCc2ccc3c(c2)OCO3)c(=O)c2cc(S(=O)(=O)N(CC)CC)ccc21	-17.3	42.0*	12.8	6.2	-5.4
COc1cccc(-c2nn(-c3ccccc3)cc2CN(C)C(C)c2ccon2)c1 (stereo not given)	-2.4	26.3	32.7	27.1	45.9*
CC(Sc1nnnn1-c1ccccc1)C(=O)Nc1ccc(Cl)cn1 (stereo not given)	-14.1	16.1	2.2	17.4	51.5*
O=C(CSc1c2c(nc3cc(Cl)ccc13)CCCC2)NCc1ccco1	0.7	-4.2	-0.4	0.4	-10.2
Cc1nc(C)c(NC(=O)N2CCc3ccccc32)cc1NC(=O)N1CCc2ccccc21	-8.5	22.3	-1.1	3.2	75.7*
COc1ccc(CCNC(=O)Cn2nnc(-c3ccc(N4CCOCC4)cc3)n2)cc1OC	-5.1	1.8	-6.4	-9.4	126.1*
